Source: ChEMBL document CHEMBL1147176, “Synthesis of S-dialkylarsino-3-mercapto-1,2-propanediols and evaluation of their anticancer activity” (2007)

Columns and labels:
Format in all cases: functional
SW-620 = test: Anticancer activity against human SW620 cells assessed as growth inhibition
Method in brief: (§1)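 NCI in vitro disease-oriented human tumor cell screen, about 60 lines. Growth inhibition read as pGI50, the -log of the molar concentration inhibiting 50% net cell growth. A mean graph midpoint is the arithmetic mean over all tested lines. Where the effect was not reached within the concentration interval, the highest tested concentration was used.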

IGROV-1 = test: Anticancer activity against human IGROV1 cells assessed as growth inhibition; method in brief: as §1
CAKI-1 = test: Anticancer activity against human CAKI1 cells assessed as growth inhibition; method in brief: as §1
CCRF-CEM = test: Anticancer activity against human CCRF-CEM cells assessed as growth inhibition; method in brief: as §1
HL-60 = test: Anticancer activity against human HL60(TB) cells assessed as growth inhibition; method in brief: as §1
K562 = test: Anticancer activity against human K562 cells assessed as growth inhibition; method in brief: as §1
MOLT-4 = test: Anticancer activity against human MOLT4 cells assessed as growth inhibition; method in brief: as §1
RPMI-8226 = test: Anticancer activity against human RPMI8226 cells assessed as growth inhibition; method in brief: as §1
SR = test: Anticancer activity against human SR cells assessed as growth inhibition; method in brief: as §1
A549 = test: Anticancer activity against human A549/ATCC cells assessed as growth inhibition; method in brief: as §1
EKVX = test: Anticancer activity against human EKVX cells assessed as growth inhibition; method in brief: as §1
HOP-62 = test: Anticancer activity against human HOP62 cells assessed as growth inhibition; method in brief: as §1
HOP-92 = test: Anticancer activity against human HOP92 cells assessed as growth inhibition; method in brief: as §1
NCI-H226 = test: Anticancer activity against human NCI-H226 cells assessed as growth inhibition; method in brief: as §1
NCI-H23 = test: Anticancer activity against human NCI-H23 cells assessed as growth inhibition; method in brief: as §1
NCI-H322M = test: Anticancer activity against human NCI-H322M cells assessed as growth inhibition; method in brief: as §1
NCI-H460 = test: Anticancer activity against human NCI-H460 cells assessed as growth inhibition; method in brief: as §1
NCI-H522 = test: Anticancer activity against human NCI-H522 cells assessed as growth inhibition; method in brief: as §1
COLO 205 = test: Anticancer activity against human COLO 205 cells assessed as growth inhibition; method in brief: as §1
HCC 2998 = test: Anticancer activity against human HCC2998 cells assessed as growth inhibition; method in brief: as §1
HCT-116 = test: Anticancer activity against human HCT116 cells assessed as growth inhibition; method in brief: as §1
HCT-15 = test: Anticancer activity against human HCT15 cells assessed as growth inhibition; method in brief: as §1
HT-29 = test: Anticancer activity against human HT29 cells assessed as growth inhibition; method in brief: as §1
KM12 = test: Anticancer activity against human KM12 cells assessed as growth inhibition; method in brief: as §1
SF-268 = test: Anticancer activity against human SF268 cells assessed as growth inhibition; method in brief: as §1
SF-295 = test: Anticancer activity against human SF295 cells assessed as growth inhibition; method in brief: as §1
SF-539 = test: Anticancer activity against human SF539 cells assessed as growth inhibition; method in brief: as §1
SNB-19 = test: Anticancer activity against human SNB19 cells assessed as growth inhibition; method in brief: as §1
U-251 = test: Anticancer activity against human U251 cells assessed as growth inhibition
Method in brief: (§2)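 The value is GI50, the molar concentration causing 50% inhibition of net cell growth, reported as pGI50 (−log molar).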

Malme-3M = test: Anticancer activity against human MALME3M cells assessed as growth inhibition; method in brief: as §1
M14 = test: Anticancer activity against human M14 cells assessed as growth inhibition; method in brief: as §1
SK-MEL-28 = test: Anticancer activity against human SK-MEL-28 cells assessed as growth inhibition; method in brief: as §1
OVCAR-3 = test: Anticancer activity against human OVCAR-3 cells assessed as growth inhibition; method in brief: as §1
OVCAR-4 = test: Anticancer activity against human OVCAR4 cells assessed as growth inhibition; method in brief: as §1
OVCAR-5 = test: Anticancer activity against human OVCAR5 cells assessed as growth inhibition; method in brief: as §1
OVCAR-8 = test: Anticancer activity against human OVCAR8 cells assessed as growth inhibition; method in brief: as §1
SK-OV-3 = test: Anticancer activity against human SK-OV3 cells assessed as growth inhibition; method in brief: as §1
786-0 = test: Anticancer activity against human 786-0 cells assessed as growth inhibition; settings: read-out: Log LC50 (the source's name) (converted); method in brief: as §1
ACHN = test: Anticancer activity against human ACHN cells assessed as growth inhibition; method in brief: as §1
RXF 393 = test: Anticancer activity against human RXF393 cells assessed as growth inhibition; method in brief: as §1
SN12C = test: Anticancer activity against human SN12C cells assessed as growth inhibition; method in brief: as §1
TK-10 = test: Anticancer activity against human TK10 cells assessed as growth inhibition; method in brief: as §1
UO-31 = test: Anticancer activity against human UO31 cells assessed as growth inhibition; method in brief: as §2
PC-3 = test: Anticancer activity against human PC3 cells assessed as growth inhibition; method in brief: as §1
DU-145 = test: Anticancer activity against human DU145 cells assessed as growth inhibition; method in brief: as §1
MCF7 = test: Anticancer activity against human MCF7 cells assessed as growth inhibition; method in brief: as §1
NCI/ADR-RES = test: Anticancer activity against human NCI/ADR-RES cells assessed as growth inhibition; method in brief: as §1
[1] = Anticancer activity against human HS 578T cells assessed as growth inhibition; method in brief: as §1
MDA-MB-435 = test: Anticancer activity against human MDA-MB435 cells assessed as growth inhibition; method in brief: as §1
BT-549 = test: Anticancer activity against human BT549 cells assessed as growth inhibition; method in brief: as §1
T47D = test: Anticancer activity against human T47D cells assessed as growth inhibition; method in brief: as §1
A498 = test: Anticancer activity against human A498 cells assessed as growth inhibition; method in brief: as §1
[2] = read-out: Log LC50 (the source's name) (converted)

## C[As](C)SCC(COC(=O)C(Cl)c1ccccc1)OC(=O)C(Cl)c1ccccc1 (configuration not stated)
SW-620
  GI50: 0.617 µM
SW-620; [2]
  CC50: > 100 µM
IGROV-1
  GI50: 4.47 µM
IGROV-1; [2]
  CC50: > 100 µM
CAKI-1
  GI50: 0.347 µM
CAKI-1; [2]
  CC50: 30.2 µM
CCRF-CEM
  GI50: 0.302 µM
CCRF-CEM; [2]
  CC50: 32.4 µM
HL-60
  GI50: 0.162 µM
HL-60; [2]
  CC50: 8.51 µM
K562
  GI50: 0.0372 µM
K562; [2]
  CC50: 5.37 µM
MOLT-4
  GI50: 0.347 µM
MOLT-4; [2]
  CC50: > 100 µM
RPMI-8226
  GI50: 0.316 µM
RPMI-8226; [2]
  CC50: > 100 µM
SR
  GI50: 1.41 µM
SR; [2]
  CC50: > 100 µM
A549
  GI50: 3.72 µM
A549; [2]
  CC50: > 100 µM
EKVX
  GI50: 10.5 µM
EKVX; [2]
  CC50: > 100 µM
HOP-62
  GI50: 4.37 µM
HOP-62; [2]
  CC50: 40.7 µM
HOP-92
  GI50: 0.162 µM
HOP-92; [2]
  CC50: 40.7 µM
NCI-H226
  GI50: 26.9 µM
NCI-H226; [2]
  CC50: 67.6 µM
NCI-H23
  GI50: 0.741 µM
NCI-H23; [2]
  CC50: 22.9 µM
NCI-H322M
  GI50: 1.66 µM
NCI-H322M; [2]
  CC50: 32.4 µM
NCI-H460
  GI50: 5.75 µM
NCI-H460; [2]
  CC50: 79.4 µM
NCI-H522
  GI50: 0.457 µM
NCI-H522; [2]
  CC50: > 100 µM
COLO 205
  GI50: 0.363 µM
COLO 205; [2]
  CC50: > 100 µM
HCC 2998
  GI50: 1.55 µM
HCC 2998; [2]
  CC50: 8.13 µM
HCT-116
  GI50: 0.407 µM
HCT-116; [2]
  CC50: 4.9 µM
HCT-15
  GI50: 0.38 µM
HCT-15; [2]
  CC50: > 100 µM
HT-29
  GI50: 0.813 µM
HT-29; [2]
  CC50: > 100 µM
KM12
  GI50: 1.2 µM
KM12; [2]
  CC50: 30.9 µM
SF-268
  GI50: 3.16 µM
SF-268; [2]
  CC50: 56.2 µM
SF-295
  GI50: 3.63 µM
SF-295; [2]
  CC50: 43.7 µM
SF-539
  GI50: 3.63 µM
SF-539; [2]
  CC50: > 100 µM
SNB-19
  GI50: 11.5 µM
SNB-19; [2]
  CC50: 85.1 µM
U-251
  GI50: 6.31 µM
U-251; [2]
  CC50: > 100 µM
Malme-3M
  GI50: 0.0398 µM
Malme-3M; [2]
  CC50: 3.39 µM
M14
  GI50: 0.603 µM
M14; [2]
  CC50: 34.7 µM
SK-MEL-28
  GI50: 0.603 µM
OVCAR-3
  GI50: 0.178 µM
OVCAR-3; [2]
  CC50: 3.24 µM
OVCAR-4
  GI50: 1.26 µM
OVCAR-4; [2]
  CC50: > 100 µM
OVCAR-5
  GI50: 3.55 µM
OVCAR-5; [2]
  CC50: 37.2 µM
OVCAR-8
  GI50: 4.07 µM
OVCAR-8; [2]
  CC50: > 100 µM
SK-OV-3
  GI50: 0.646 µM
SK-OV-3; [2]
  CC50: > 100 µM
786-0
  CC50: 25.1 µM
ACHN
  GI50: 0.759 µM
ACHN; [2]
  CC50: 38.9 µM
RXF 393
  GI50: 0.363 µM
RXF 393; [2]
  CC50: 36.3 µM
SN12C
  GI50: 2.45 µM
SN12C; [2]
  CC50: 67.6 µM
TK-10
  GI50: 0.112 µM
TK-10; [2]
  CC50: 2.69 µM
UO-31
  GI50: 5.37 µM
UO-31; [2]
  CC50: > 100 µM
PC-3
  GI50: 0.55 µM
PC-3; [2]
  CC50: 47.9 µM
DU-145
  GI50: 4.27 µM
DU-145; [2]
  CC50: 58.9 µM
MCF7
  GI50: 0.372 µM
MCF7; [2]
  CC50: 67.6 µM
NCI/ADR-RES
  GI50: 2.04 µM
NCI/ADR-RES; [2]
  CC50: 32.4 µM
[1]
  GI50: 6.17 µM
[1]; [2]
  CC50: > 100 µM
MDA-MB-435
  GI50: 0.209 µM
MDA-MB-435; [2]
  CC50: 28.8 µM
BT-549
  GI50: 2.45 µM
BT-549; [2]
  CC50: 64.6 µM
T47D
  GI50: 5.89 µM
T47D; [2]
  CC50: 60.3 µM
A498
  GI50: 5.5 µM
A498; [2]
  CC50: 57.5 µM
